According to ChEMBL document CHEMBL3877253, “Discovery of new hit-molecules targeting Plasmodium falciparum through a global SAR study of the 4-substituted-2-trichloromethylquinazoline antiplasmodial scaffold” (Eur J Med Chem, 2017):

Columns and labels:
[1] = Selectivity index, ratio of CC50 for human HepG2 cells to IC50 for chloroquine/pyrimethamine/proguanil-resistant Plasmodium falciparum K1 infected in human erythrocytes; type: functional
[2] = Cytotoxicity against human HepG2 cells assessed as reduction in cell viability after 72 hrs by MTT assay; type: toxicity, cell-based
In short: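 HepG2 hepatocarcinoma cells in RPMI with 10% FBS, L-glutamine, penicillin/streptomycin, 37 °C, 6% CO2. Seeded 5.10^3 cells/well, 24 h attachment, then compounds added from DMSO (final under 0.5% v/v) at various concentrations for 72 h, triplicates. Wells checked microscopically for precipitate. MTT 0.5 mg/mL 2 h, formazan dissolved in DMSO, A570 (ref 630 nm). Viability as % of untreated cells; CC50 from dose–response curve.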

Plasmodium falciparum = experiment: Antiplasmodial activity against chloroquine/pyrimethamine/proguanil-resistant Plasmodium falciparum K1 infected in human erythrocytes after 72 hrs by SYBR Green 1 dye based fluorescence spectrophotometric method; type: functional, cell-based; settings: K1, 72 h

Row | SMILES | Ratio CC50/IC50 [1] | CC50 at 72 h [2] | IC50 (Plasmodium falciparum)
1 | Clc1nc(C(Cl)(Cl)Cl)nc2ccccc12 | >2.3 | > 125 µM | –
2 | FC(F)(F)c1cccc(Nc2cc(C(Cl)(Cl)Cl)nc3ccccc23)c1 | 5 | 6.5 µM | 1.3 µM
3 | Clc1ccc(Sc2nc3ccccc3nc2C(Cl)(Cl)Cl)cc1 | 77.2 | 38.6 µM | 0.5 µM
4 | Clc1ccc(Nc2cc(C(Cl)(Cl)Cl)nc3ccccc23)c(Cl)c1 | 9 | 11.7 µM | 1.3 µM
5 | O=C1C(O)=C([C@H]2CC[C@H](c3ccc(Cl)cc3)CC2)C(=O)c2ccccc21 [ATOVAQUONE] | 15600 | > 15.6 µM | 0.001 µM
6 | C[C@H]1c2cccc(O)c2C(=O)C2=C(O)[C@]3(O)C(=O)C(C(N)=O)=C(O)[C@@H](N(C)C)[C@@H]3[C@@H](O)[C@@H]21.O [DOXYCYCLINE] | 3.3 | – | –
